# Reference: PubChem BioAssay
# Active and inactive are the calls of the source.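 How the source made its calls, unless noted: active means fluorescence slope higher than the sample average by over 3 SD (cut at about -0.22 in these data, passing the limit was not always enough); inactive means the rest.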
# What was measured:
# [1] = inhibitors of TNFa-induced NFkB p65 translocation, primary screen, imaging, HUVEC, MLSMR starter and 10KST1 sets (AID 438;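 active means inhibition above 20% together with a positive visual image hit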;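 further: compound added about 3h40 before a 20 min TNFalpha stimulation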;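 on inhibition: signal is the nuclear over cytoplasmic p65 intensity ratio per well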); conditions: HUVEC TNFa-induced p65 nuclear translocation; cell count: measured here: nuclei count (cytotoxicity indicator), at 2.08 µM; inhibition: at 2 µM, stronger effect = higher value, 0% TNFa-plus-vehicle, 100% no-TNFa wells
# [2] = inhibitors of E-selectin induction by TNFa, primary screen, imaging, HUVEC, immunofluorescence, MLSMR starter and 10KST1 sets (AID 487;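 active means visually confirmed hit in the image check and inhibition above 20%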;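 on inhibition: signal is fraction of cell area covered by stained E-selectin grains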;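 on nuclei count: 100% = median nuclei count of all wells on the same plate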); conditions: HUVEC TNFalpha-induced E-selectin immunofluorescence imaging, at 2 µM; inhibition: stronger effect = higher value; nuclei count: measured here: cell number, toxicity
# [3] = DUSP6 inhibitors restoring Erk phosphorylation by chemical complementation, primary imaging in DUSP6-transfected HeLa (AID 609;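 active means compounds giving at least 50% inhibition in the cell-based MKP-3 phosphatase rescue imaging test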;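 on inhibition: phospho-Erk level distribution per well compared with pooled transfected vehicle control wells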); conditions: HeLa MKP-3 transfected, phospho-Erk imaging KS statistic, at 10 µM, cells stimulated with TPA for 15 min
# [4] = target: Dual specificity protein phosphatase 6 (Homo sapiens) (UniProt Q16828); experiment: as above; conditions: HeLa MKP-3 transfected, phospho-Erk imaging KS statistic; at 10 µM; stronger effect = higher value; cells stimulated with TPA for 15 min
# Dual specificity protein phosphatase 6 (Homo sapiens), sequence (Q16828 whole entry, looked up): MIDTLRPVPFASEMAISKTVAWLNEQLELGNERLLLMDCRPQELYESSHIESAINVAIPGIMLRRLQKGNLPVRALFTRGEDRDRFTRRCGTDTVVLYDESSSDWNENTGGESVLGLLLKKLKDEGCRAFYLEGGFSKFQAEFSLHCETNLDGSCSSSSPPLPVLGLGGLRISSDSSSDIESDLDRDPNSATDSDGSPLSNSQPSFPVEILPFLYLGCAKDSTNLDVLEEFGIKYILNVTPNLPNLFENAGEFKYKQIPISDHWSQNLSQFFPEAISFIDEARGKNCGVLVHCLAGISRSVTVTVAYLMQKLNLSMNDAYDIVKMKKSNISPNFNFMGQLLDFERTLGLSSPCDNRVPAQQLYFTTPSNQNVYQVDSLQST
# [5] = target: Voltage-gated potassium channel subunit beta-2 (Rattus norvegicus) (UniProt P62483); experiment: KvBeta enzyme negative modulators, primary screen, biochemical, NADPH fluorescence (AID 622); conditions: recombinant KvBeta, 4-cyanobenzaldehyde reduction, at 10 µM, stronger effect = higher value;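 further: slope of raw intensity against log time taken from 70 to 1610 s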
# Voltage-gated potassium channel subunit beta-2 (Rattus norvegicus), sequence (P62483 whole entry, looked up): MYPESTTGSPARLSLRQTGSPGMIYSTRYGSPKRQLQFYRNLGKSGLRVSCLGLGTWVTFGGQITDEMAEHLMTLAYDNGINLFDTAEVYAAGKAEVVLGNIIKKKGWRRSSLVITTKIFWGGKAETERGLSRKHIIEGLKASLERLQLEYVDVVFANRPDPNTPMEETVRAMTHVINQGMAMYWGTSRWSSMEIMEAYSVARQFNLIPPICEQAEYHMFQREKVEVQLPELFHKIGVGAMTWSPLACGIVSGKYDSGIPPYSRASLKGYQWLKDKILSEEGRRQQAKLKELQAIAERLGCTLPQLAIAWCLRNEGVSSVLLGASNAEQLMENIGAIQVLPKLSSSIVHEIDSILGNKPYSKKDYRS
# [6] = target: Voltage-gated potassium channel subunit beta-2 (Rattus norvegicus) (UniProt P62483); experiment: KvBeta positive modulators, primary screen, biochemical, NADPH fluorescence (AID 623;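 active means NADPH fluorescence slope more negative than the mean of all samples by about 3 SD, 99.7% confidence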;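 further: fluorescence intensity change per second fitted from 20 to 320 s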); conditions: Recombinant KvBeta, NADPH fluorescence decrease slope, 10 min; at 10 µM; stronger effect = lower value
# [7] = target: Alpha-2C adrenergic receptor (Homo sapiens) (UniProt P18825); experiment: modulators of alpha2C/GIRK thallium flux, primary screen, cell-based, HEK293 alpha2C/GIRK1/2 (AID 624;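 active means fluorescence slope after compound addition differing from the mean of all screened samples at 99.7% confidence, in either direction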;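 further: slope of fluorescence ratio to pre-addition baseline per second over 15 to 24 s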); conditions: thallium flux BTC fluorescence, at 10 µM, actives lie on both sides
# Alpha-2C adrenergic receptor (Homo sapiens), sequence (P18825 whole entry, looked up): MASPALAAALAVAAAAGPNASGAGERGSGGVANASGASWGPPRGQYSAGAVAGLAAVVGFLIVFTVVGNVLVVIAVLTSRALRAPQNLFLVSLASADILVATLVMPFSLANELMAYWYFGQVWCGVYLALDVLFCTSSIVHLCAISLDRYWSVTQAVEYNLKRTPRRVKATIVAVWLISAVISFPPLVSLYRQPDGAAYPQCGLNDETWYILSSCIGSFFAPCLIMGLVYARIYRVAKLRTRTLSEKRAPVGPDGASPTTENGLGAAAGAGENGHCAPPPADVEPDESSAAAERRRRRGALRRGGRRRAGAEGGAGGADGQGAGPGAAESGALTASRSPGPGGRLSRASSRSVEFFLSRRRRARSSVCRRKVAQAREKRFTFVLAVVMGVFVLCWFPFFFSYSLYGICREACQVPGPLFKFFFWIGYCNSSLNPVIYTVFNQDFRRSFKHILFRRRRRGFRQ
# [8] = inhibitors of larval lipid processing in zebrafish, primary screen, whole organism, PED6 fluorescence, gall bladder and intestine (AID 686;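 active means a full or partial loss of lipid-probe fluorescence in the fish gall bladder, intestine or both, judged by eye; inactive means no fluorescence loss, or compound toxic to the fish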;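 further: larvae 5 to 7 days old with five fish per well; signal comes from phospholipase A2 cleavage of quenched PED6 carried via bile; overnight exposure to compound and PED6 before scoring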); conditions: Zebrafish larvae PED6 lipid processing, fluorescence scoring; screened at 20 µM (by protocol)
# Method in brief: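 system = live zebrafish larvae aged 5-7 days, whole organism | probe or stimulus = ingested quenched lipid PED6 at 100 nM | doses = 20 µM single dose | timing = overnight exposure | detection = fluorescence microscopy with visual scoring of gall bladder and intestine | read-out = visual per-well fluorescence inhibition score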
# [9] = inhibitors of Chlamydomonas gravitaxis, primary screen, whole organism, Chlamydomonas reinhardtii, WT vs cilia-less mutant, absorbance, 96-well (AID 463189;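 active means inhibition at or above 50% relative to wild type and mutant plate controls; inactive means inhibition below 50%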;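 further: 0% = wild type cc124 cells in DMSO and 100% = ciliumless bld1 mutant cells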); conditions: OD600 absorbance, 2 days, at 10 µM, stronger effect = higher value
# [10] = measured here: cell density z-score
# [11] = measured here: nuclear c-Myc green intensity z-score
# [12] = measured here: nuclear pErk red intensity z-score, stronger effect = higher value
SMILES,cell count [1],inhibition [1],inhibition [2],nuclei count [2] [%],"z-score [3, 10]","z-score [3, 11]","z-score [3, 12]",inhibition [4],fluorescence slope [5],NADPH fluorescence slope [6],slope [7],outcome [8],inhibition [9]
S=c1nc(-c2ccccc2)[nH]n1-c1ccccc1,339,-3.4% (inactive),-90.9% (inactive),110,1.6,-1.83,-0.637,11.4% (inactive),-0.454 (inactive),3.3e-06 (inactive),0.0253 (active),inactive,-5.69% (inactive)
CCOc1cccc(-c2nnc3sc(C4CCCCC4)nn23)c1,683,1.1% (inactive),16.2% (inactive),160,1.83,-1.11,-1.63,15.5% (inactive),-0.446 (inactive),-0.000139 (inactive),0.00527 (inactive),inactive; toxic,36.1% (inactive)
Cc1c(/C(O)=C2\C(=O)C(=O)N(CCN(C)C)C2c2cccnc2)cnn1-c1ccccc1 (stereo not drawn),512,-1.7% (inactive),-140% (inactive),139,1.11,-1.54,0.165,-8.76% (inactive),-0.564 (inactive),-7.1e-05 (inactive),0.00465 (inactive),inactive,-1.73% (inactive)
CSc1nc(NC(C)=O)nc(C)c1Cl,555,1.9% (inactive),33.2% (inactive),97.7,-0.722,0.648,-0.574,1.48% (inactive),-0.343 (inactive),-7.4e-06 (inactive),0.00457 (inactive),inactive,37.7% (inactive)
O=C(CN1C(=O)c2ccccc2S1(=O)=O)c1ccccc1,567,-7.2% (inactive),39.2% (inactive),193,0.246,1.04,-0.287,7.73% (inactive),-0.511 (inactive),-9e-05 (inactive),0.005 (inactive),inactive,-6.59% (inactive)
CC(C)C1=C2OC(N)=C(C#N)C(C#N)=C2C(C)CC1 (stereo not drawn),361,-6.8% (inactive),-144% (inactive),150,0.333,0.379,0.759,7.48% (inactive),-0.391 (inactive),-3.9e-05 (inactive),0.0063 (inactive),inactive,13% (inactive)
Cc1ccc(OCc2nnc(NC(=O)c3ccco3)s2)c(C)c1,438,-7.3% (inactive),15.6% (inactive),106,-0.686,-0.603,0.0542,-1.12% (inactive),-0.308 (inactive),-1.3e-05 (inactive),0.00608 (inactive),inactive,-4.85% (inactive)
COc1ccc(OC)c(C2/C(=C(/O)c3cnn(-c4ccccc4)c3C)C(=O)C(=O)N2CCN(C)C)c1 (stereo not drawn),452,1.9% (inactive),8.9% (inactive),86.9,-1.51,0.604,-0.829,-1.75% (inactive),-0.47 (inactive),-9.5e-06 (inactive),0.00657 (inactive),inactive,12% (inactive)
Nc1c(Br)cc2oc(-c3ccccc3)nc2c1Br,539,-3.4% (inactive),-23.5% (inactive),119,-0.358,-0.383,-0.387,6.51% (inactive),-0.482 (inactive),-6.5e-05 (inactive),0.00567 (inactive),inactive,-9.35% (inactive)
COc1cc(C(=O)OCCN2CCCCC2)ccc1O,675,-2.2% (inactive),38.8% (inactive),199,-0.395,-0.645,0.828,-3.98% (inactive),-0.493 (inactive),-0.000169 (inactive),0.00513 (inactive),inactive,17.1% (inactive)
C=CCOC(=O)C(C#N)c1nc2ccccc2nc1N1CCC(C(=O)OCC)CC1 (stereo not drawn),486,-17.7% (inactive),-58.1% (inactive),138,0.17,0.218,-0.151,-6.06% (inactive),-0.471 (inactive),-6.3e-05 (inactive),0.00188 (inactive),inactive,13.6% (inactive)
COC(=O)C(NC(C)=O)(Nc1ccccc1)C(=O)OC,566,-19.3% (inactive),-259% (inactive),191,1.28,-1.78,-0.855,18.2% (inactive),-0.532 (inactive),-6.4e-05 (inactive),0.00504 (inactive),inactive,2.12% (inactive)
Cc1ccc(C(C)C)c(OCCNc2nc3c(c(=O)n(C)c(=O)n3C)n2C)c1,605,-26.5% (inactive),-61.7% (inactive),165,-0.12,-0.388,2.45,-4.27% (inactive),-0.422 (inactive),-5.2e-05 (inactive),0.0063 (inactive),inactive,-2.79% (inactive)
COC(=O)c1[nH]c2cc(OC)ccc2c1NC(=O)CCN1CCCC(C)(C)C1,350,-5.3% (inactive),-2.2% (inactive),153,-0.606,-0.827,0.954,7.42% (inactive),-0.44 (inactive),-0.00014 (inactive),0.00716 (inactive),inactive,-7.62% (inactive)
O=C1c2ccccc2S(=O)(=O)N1CC(O)COc1ccc(Cl)cc1 (stereo not drawn),354,-14.1% (inactive),-291% (inactive),97,0.633,0.437,-1.99,1.75% (inactive),-0.439 (inactive),-8.9e-06 (inactive),0.00476 (inactive),inactive,1.18% (inactive)
COc1ccc(-c2cn3ccsc3n2)cc1,536,-3% (inactive),-235% (inactive),197,-1.31,-1.4,1.15,-8.95% (inactive),-0.478 (inactive),-0.000227 (inactive),0.00481 (inactive),inactive,-19.1% (inactive)
CCn1c(-c2ccco2)n[nH]c1=S,428,-12.3% (inactive),-47.8% (inactive),92.3,0.73,0.522,-1.57,22.3% (inactive),-0.542 (inactive),-2.6e-05 (inactive),0.00489 (inactive),inactive,19.9% (inactive)
O=C1C(=O)N(CCN2CCOCC2)C(c2ccccn2)/C1=C(/O)c1ccccc1 (stereo not drawn),382,-4.7% (inactive),-87.4% (inactive),107,-0.264,0.535,-1.2,-0.159% (inactive),-0.432 (inactive),-1.4e-05 (inactive),0.00578 (inactive),inactive,-11.4% (inactive)
O=C(O)C1CCCCN1S(=O)(=O)c1cccc2nsnc12 (stereo not drawn),488,9.4% (inactive),-8.1% (inactive),93.9,-0.854,0.334,-0.543,-6.06% (inactive),-0.498 (inactive),-3.9e-05 (inactive),0.0076 (inactive),inactive,-16.5% (inactive)
O=C(NCc1ccco1)c1cnn2c1NC(c1ccccc1)CC2C(F)(F)F (stereo not drawn),479,-5.5% (inactive),-25.8% (inactive),107,-0.862,0.861,-0.0535,-2.07% (inactive),-0.53 (inactive),-4e-05 (inactive),0.0056 (inactive),inactive,-7.85% (inactive)
Cc1nc(NCc2ccccc2)c(C(N)=O)c2c1COC(C)(C)C2,643,-5.8% (inactive),-17.6% (inactive),192,0.783,0.565,-0.208,9.39% (inactive),-0.512 (inactive),-7.6e-05 (inactive),0.00486 (inactive),inactive,-5.71% (inactive)
O=CN1CCN(C(=O)CN2C(=O)c3ccccc3C2=O)CC1,359,-7.2% (inactive),-43.3% (inactive),161,0.687,-0.0272,-1.29,11.4% (inactive),-0.452 (inactive),-0.000158 (inactive),0.00499 (inactive),inactive,15.5% (inactive)
COc1cccc(C(=O)N2CCN(S(=O)(=O)Cc3ccccc3)CC2)c1OC,424,-16.3% (inactive),-254% (inactive),195,0.309,-0.845,-0.459,12.7% (inactive),-0.291 (inactive),1.9e-05 (inactive),0.00419 (inactive),inactive,17.5% (inactive)
Cc1nc2oc(C(=O)c3ccc(Br)cc3)c(N)c2c2c1COC(C)(C)C2,643,-7.3% (inactive),-142% (inactive),119,0.13,-0.803,-0.664,24.7% (inactive),-0.532 (inactive),-5.4e-05 (inactive),0.00462 (inactive),inactive,39.3% (inactive)
CC(=O)N[C@H]1C[C@@H]1c1ccccc1,404,-8.9% (inactive),0.6% (inactive),103,0.812,-0.111,-1.93,6.04% (inactive),-0.4 (inactive),3.1e-05 (inactive),0.00883 (inactive),inactive,-14.5% (inactive)
CCCCn1c(-c2ccc(Cl)cc2)nc2c(=O)n(C)c(=O)[nH]c21,453,-18.9% (inactive),-400% (inactive),197,0.0253,-0.817,1.4,11% (inactive),-0.398 (inactive),-5.4e-06 (inactive),0.00511 (inactive),inactive,-2.64% (inactive)
